# Assay results from ChEMBL document CHEMBL3808334, “Synthesis and in vitro evaluation of novel triazine analogues as anticancer agents and their interaction studies with bovine serum albumin” (Eur J Med Chem, 2016).
# What was measured:
# SK-MEL-2 = assay: Growth inhibition of human SK-MEL-2 cells assessed as cell growth at 10^-8 M incubated for 48 hrs by sulforhodamine B assay; type: functional; conditions: SK-MEL-2, 48 h, read-out: Activity
# SK-MEL-5 = assay: Growth inhibition of human SK-MEL-5 cells assessed as cell growth at 10 uM incubated for 48 hrs by sulforhodamine B assay; type: functional; conditions: SK-MEL-5, 48 h, read-out: Activity
# [1] = Growth inhibition of human DU145 cells assessed as cell growth at 10^-5 M incubated for 48 hrs by sulforhodamine B assay; type: functional; conditions: DU-145, 48 h, read-out: Activity
# In short: (§1)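 Cells seeded at 5,000–40,000/well according to doubling time and preincubated 24 h at 37 °C, 5% CO2. Time-zero plates were TCA-fixed. DMSO concentrate was diluted in medium with 50 µg/ml gentamicin to give five concentrations (10-fold or ½ log steps), then exposed 48 h. Cells were TCA-fixed, stained with 0.4% SRB and read at 515 nm. Percent growth was taken against time-zero and control; GI50, TGI and LC50 derived.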
# [2] = Growth inhibition of human Hs 578T cells assessed as cell growth at 10^-8 M incubated for 48 hrs by sulforhodamine B assay; type: functional; conditions: read-out: Activity
# [3] = Growth inhibition of human HOP92 cells incubated for 48 hrs by sulforhodamine B assay; type: functional; conditions: HOP-92, 48 h; in short: as §1
# [4] = Growth inhibition of human HOP92 cells assessed as cell growth at 10^-5 M incubated for 48 hrs by sulforhodamine B assay; type: functional; conditions: HOP-92, 48 h, read-out: Activity
# NCI-H226 = assay: Growth inhibition of human NCI-H226 cells assessed as cell growth at 10^-5 M incubated for 48 hrs by sulforhodamine B assay; type: functional; conditions: NCI-H226, 48 h, read-out: Activity
# [5] = Growth inhibition of human PC3 cells assessed as cell growth at 10 uM incubated for 48 hrs by sulforhodamine B assay; type: functional; conditions: PC-3, 48 h, read-out: Activity
# [6] = Growth inhibition of human HCT116 cells assessed as cell growth at 10 uM incubated for 48 hrs by sulforhodamine B assay; type: functional; conditions: HCT-116, 48 h, read-out: Activity
# In short: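 Primary screen at one dose (10 µM) across 60 human cancer cell lines. Readout was growth percent relative to untreated control and time-zero.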
# MDA-MB-231 = assay: Growth inhibition of human MDA-MB-231 cells assessed as cell growth at 10^-5 M incubated for 48 hrs by sulforhodamine B assay; type: functional; conditions: MDA-MB-231, 48 h, read-out: Activity
# NCI-H322M = assay: Growth inhibition of human NCI-H322M cells assessed as cell growth at 10^-4 M incubated for 48 hrs by sulforhodamine B assay; type: functional; conditions: read-out: Activity
# [7] = Growth inhibition of human SF539 cells assessed as cell growth at 10^-8 M incubated for 48 hrs by sulforhodamine B assay; type: functional; conditions: SF-539, 48 h, read-out: Activity
# M14 = assay: Growth inhibition of human M14 cells assessed as cell growth at 10^-6 M incubated for 48 hrs by sulforhodamine B assay; type: functional; conditions: M14, 48 h, read-out: Activity
# [8] = Growth inhibition of human DU145 cells assessed as cell growth at 10^-7 M incubated for 48 hrs by sulforhodamine B assay; type: functional; conditions: DU-145, 48 h, read-out: Activity; in short: as §1
# [9] = Growth inhibition of human HOP92 cells assessed as cell growth at 10 uM incubated for 48 hrs by sulforhodamine B assay; type: functional; conditions: HOP-92, 48 h, read-out: Activity
# [10] = Growth inhibition of human LOXIMVI cells incubated for 48 hrs by sulforhodamine B assay; type: functional; conditions: LOX IMVI
# In short: (§2)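 Cells were plated at 5,000–40,000 per well according to doubling time and preincubated 24 h at 37 °C in 5% CO2; time-zero plates were then TCA-fixed. Five concentrations (10-fold or ½-log dilutions, DMSO stock) were incubated 48 h. Cells were TCA-fixed, stained with 0.4% SRB and read at 515 nm. GI50 was taken where [(Ti−Tz)/(C−Tz)]×100 = 50.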
# [11] = Growth inhibition of human RXF393 cells incubated for 48 hrs by sulforhodamine B assay; type: functional; conditions: RXF 393, 48 h; in short: as §2
# Albumin = Albumin (Bos taurus, UniProt P02769); assay: Binding affinity to bovine serum albumin assessed as red shift in emission intensity up to 20 uM by fluorescence spectroscopic analysis relative to control; type: ADME; conditions: cattle, isolated protein
# Chain of Albumin (P02769 whole entry): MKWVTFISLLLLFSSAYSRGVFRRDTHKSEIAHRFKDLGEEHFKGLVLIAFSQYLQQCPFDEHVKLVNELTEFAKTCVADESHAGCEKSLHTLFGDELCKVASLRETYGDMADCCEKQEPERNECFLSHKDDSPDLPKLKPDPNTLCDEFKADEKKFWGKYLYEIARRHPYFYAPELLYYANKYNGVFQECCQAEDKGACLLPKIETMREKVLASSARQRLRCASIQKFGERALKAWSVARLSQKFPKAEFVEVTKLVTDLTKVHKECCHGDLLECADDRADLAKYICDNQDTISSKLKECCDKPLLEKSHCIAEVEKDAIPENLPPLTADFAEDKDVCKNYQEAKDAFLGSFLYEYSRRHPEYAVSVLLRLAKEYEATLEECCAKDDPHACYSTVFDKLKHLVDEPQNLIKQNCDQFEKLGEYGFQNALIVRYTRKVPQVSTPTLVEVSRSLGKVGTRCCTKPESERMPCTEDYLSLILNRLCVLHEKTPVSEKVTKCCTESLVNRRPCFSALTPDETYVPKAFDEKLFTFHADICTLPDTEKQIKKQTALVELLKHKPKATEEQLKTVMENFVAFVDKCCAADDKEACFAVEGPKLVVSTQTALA
# In short: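 Fluorescence titration of 10 µM BSA in 0.1 M phosphate buffer pH 7.4 with compound at 0–20 µM, diluted from DMSO stocks. Excitation 280 nm, slit 10 nm, 1 cm quartz cell, 300 K. Changes in the 350 nm Trp emission, new bands near 370–373 nm and isoemissive points are read against BSA alone.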
# A498 = assay: Growth inhibition of human A498 cells assessed as cell growth at 10^-6 M incubated for 48 hrs by sulforhodamine B assay; type: functional; conditions: A498, 48 h, read-out: Activity
# In short: (§3)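 Five-dose assay: five concentrations from 10-fold or ½-log serial dilutions. Cells are plated at 5,000–40,000 per well according to doubling time, grown 24 h, then exposed 48 h at 37 °C, 5% CO₂. Fixed with cold 50% TCA (final addition) for 60 min at 4 °C and stained with 0.4% SRB in 1% acetic acid. Bound dye is solubilized in 10 mM Tris base and read at 515 nm. GI₅₀ is where [(Ti−Tz)/(C−Tz)]×100 = 50, with a time-zero plate as Tz.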
# SR = assay: Growth inhibition of human SR cells assessed as cell growth at 10^-6 M incubated for 48 hrs by sulforhodamine B assay; type: functional; conditions: read-out: Activity
# [12] = Growth inhibition of human BT549 cells assessed as cell growth at 10^-5 M incubated for 48 hrs by sulforhodamine B assay; type: functional; conditions: BT-549, 48 h, read-out: Activity; in short: as §3
# [13] = Growth inhibition of human SF539 cells assessed as cell growth at 10^-7 M incubated for 48 hrs by sulforhodamine B assay; type: functional; conditions: SF-539, 48 h, read-out: Activity
# [14] = Growth inhibition of human SF295 cells incubated for 48 hrs by sulforhodamine B assay; type: functional; conditions: SF-295, 48 h; in short: as §2
# [15] = Growth inhibition of human Caki1 cells assessed as cell growth at 10^-6 M incubated for 48 hrs by sulforhodamine B assay; type: functional; conditions: CAKI-1, 48 h, read-out: Activity; in short: as §1
# 786-0 = assay: Growth inhibition of human 786-0 cells assessed as cell growth at 10^-8 M incubated for 48 hrs by sulforhodamine B assay; type: functional; conditions: 786-0, 48 h, read-out: Activity; in short: as §3
# [16] = read-out: LC50 (the source's name)
# [17] = read-out: pLC50 (the source's name) (converted)
structure (smiles),measurement,setting,value
Fc1ccc(-c2nc(Nc3ccc(-c4nc5ccccc5[nH]4)cc3)nc(N3CCOCC3)n2)cc1,growth at 0.01 µM,SK-MEL-2,103%
same,growth at 10 µM,SK-MEL-5,-90.7%
same,growth at 10 µM,[1],25%
same,growth at 0.01 µM,[2],95%
same,GI50,[3]; read-out: GI50,1800 nM
same,LC50 (concentration killing 50% of starting cells),[3]; read-out: LC50,7760 nM
same,TGI,[3]; read-out: TGI,3740 nM
same,GI50,[3]; read-out: pGI50 (converted),1820 nM
same,LC50 (concentration killing 50% of starting cells),[3]; read-out: pLC50 (converted),7760 nM
same,TGI,[3]; read-out: pTGI (converted),3720 nM
same,growth at 10 µM,[4],-67%
same,growth at 10 µM,NCI-H226,-8%
same,growth at 10 µM,[5],2.31%
same,growth at 10 µM,[6],4.8%
same,growth at 10 µM,MDA-MB-231,-35%
same,growth at 100 µM,NCI-H322M,9%
same,growth at 0.01 µM,[7],98%
same,growth at 1 µM,M14,95%
same,growth at 0.1 µM,[8],100%
same,growth at 10 µM,[9],-6.57%
same,GI50,[10]; read-out: GI50,1780 nM
same,TGI,[10]; read-out: TGI,3590 nM
same,GI50,[10]; read-out: pGI50 (converted),1780 nM
same,TGI,[10]; read-out: pTGI (converted),3630 nM
same,GI50,[11]; read-out: GI50,459 nM
same,CC50,[11]; [16],> 100000 nM
same,TGI,[11]; read-out: TGI,2510 nM
same,GI50,[11]; read-out: pGI50 (converted),457 nM
same,CC50,[11]; [17],> 100000 nM
same,TGI,[11]; read-out: pTGI (converted),2510 nM
same,Activity,Albumin,23 nm
same,growth at 1 µM,A498,74%
same,growth at 1 µM,SR,37%
same,growth at 10 µM,[12],-53%
same,growth at 0.1 µM,[13],92%
same,GI50,[14]; read-out: GI50,1590 nM
same,CC50,[14]; [16],> 100000 nM
same,TGI,[14]; read-out: TGI,4700 nM
same,GI50,[14]; read-out: pGI50 (converted),1580 nM
same,CC50,[14]; [17],> 100000 nM
same,TGI,[14]; read-out: pTGI (converted),4680 nM
same,growth at 1 µM,[15],87%
same,growth at 0.01 µM,786-0,100%
c1ccc(-c2nc(Nc3ccc(-c4nc5ccccc5[nH]4)cc3)nc(N3CCOCC3)n2)cc1,growth at 0.01 µM,SK-MEL-2,105%
same,growth at 10 µM,SK-MEL-5,-95.4%
same,growth at 10 µM,[1],-96%
same,growth at 0.01 µM,[2],94%
same,GI50,[3]; read-out: GI50,1380 nM
same,LC50 (concentration killing 50% of starting cells),[3]; read-out: LC50,6730 nM
same,TGI,[3]; read-out: TGI,3050 nM
same,GI50,[3]; read-out: pGI50 (converted),1380 nM
same,LC50 (concentration killing 50% of starting cells),[3]; read-out: pLC50 (converted),6760 nM
same,TGI,[3]; read-out: pTGI (converted),3020 nM
same,growth at 10 µM,[4],-75%
same,growth at 10 µM,NCI-H226,-60%
same,growth at 10 µM,[5],-35.5%
same,growth at 10 µM,[6],-81.5%
same,growth at 10 µM,MDA-MB-231,-53%
same,growth at 100 µM,NCI-H322M,-62%
same,growth at 0.01 µM,[7],98%
same,growth at 1 µM,M14,69%
same,growth at 0.1 µM,[8],95%
same,growth at 10 µM,[9],-66.2%
same,GI50,[10]; read-out: GI50,489 nM
same,TGI,[10]; read-out: TGI,2120 nM
same,GI50,[10]; read-out: pGI50 (converted),490 nM
same,TGI,[10]; read-out: pTGI (converted),2140 nM
same,GI50,[11]; read-out: GI50,501 nM
same,CC50,[11]; [16],7240 nM
same,TGI,[11]; read-out: TGI,2120 nM
same,GI50,[11]; read-out: pGI50 (converted),501 nM
same,CC50,[11]; [17],7240 nM
same,TGI,[11]; read-out: pTGI (converted),2140 nM
same,Activity,Albumin,20 nm
same,growth at 1 µM,A498,55%
same,growth at 1 µM,SR,-20%
same,growth at 10 µM,[12],-69%
same,growth at 0.1 µM,[13],93%
same,GI50,[14]; read-out: GI50,1250 nM
same,CC50,[14]; [16],6470 nM
same,TGI,[14]; read-out: TGI,2840 nM
same,GI50,[14]; read-out: pGI50 (converted),1260 nM
same,CC50,[14]; [17],6460 nM
same,TGI,[14]; read-out: pTGI (converted),2820 nM
same,growth at 1 µM,[15],68%
same,growth at 0.01 µM,786-0,99%
